# In the RNAGym collection of RNA variant scans (doi:10.1126/science.aae0568):
# Variants at the floor of the assay were thinned out.
# B1: tRNA (parent)
# chain: GUUCCGUUGGCGUAAUGGUAACGCGUCUCCCUCCUAAGGAGAAGACUGCGGGUUCGAGUCCCGUACGGAACG
# Variants of: B1
# Assay: yeast fitness relative to wild type (ratio to wild type); higher = fitter; tRNA-Arg(CCU), competitive growth, 37 C, YPD
# Procedure, shortened: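 Variants of the tRNA-Arg(CCU) gene, chemically synthesised with a 3% per-site mutation rate at 69 sites, were placed at the native genomic locus in Saccharomyces cerevisiae. The pooled strains were competed in YPD at 37°C for 24 hours in six parallel replicates. Gene amplicons from the start population and from each end population were read by 100-nucleotide paired-end sequencing. Darwinian fitness relative to wild type came from changes in genotype frequencies; genotypes needed ≥ 100 starting reads, and estimates < 0.5 were set to 0.5.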
row,Variant,yeast fitness
1,G6A A15C C27A C61G A70U,0.579
2,C5U U32G C33G,≤ 0.5
3,C5U U28C C29G,≤ 0.5
4,C5U C30G A57C,0.715
5,C5U G12A A40U A45G C60A G63A,≤ 0.5
6,C5U G50C G51C G56C G67A,≤ 0.5
7,C5U C46U U59G,0.538
8,C5U U28G C29U G50C,≤ 0.5
9,C5U U8G A20G C34A,≤ 0.5
10,C5U G10C,0.629
11,C5U G10A,0.702
12,C5U C29U A43G,0.632
13,C5U C34A G56A,≤ 0.5
14,C5U G23A G25C,0.65
15,C5U C31U C34U,≤ 0.5
16,C5U U8A C61U,0.548
17,C5U U19C U28A C66U G68A,≤ 0.5
18,C5U G50A G63A,0.608
19,C5U U16G A65G C66U,≤ 0.5
20,C5U G44A,1.08
21,C5U G25C A42U A69U,≤ 0.5
22,C5U U28A A69C,0.541
23,C5U G52A,0.697
24,C5U U47G G50C,0.575

row,Variant,yeast fitness
1,C5U C29A A69C,≤ 0.5
2,C5U U7A C62A A69G A70G,≤ 0.5
3,C5U G6C,0.818
4,C5U G25C A42U,0.639
5,C5U C29U G50C U59A,≤ 0.5
6,C5U G39A A45C,0.76
7,C5U G10A A70U,0.609
8,C5U G9C A36G C60G A70G,≤ 0.5
9,G6A,0.965
10,C5U G6A A40C C46A,0.578
11,C5U C55U,0.864
12,C5U U19G A37G C66U A69U,0.547
13,C5U U13A C24U A45C,0.671
14,G6A A15G U28G A42U G48A,≤ 0.5
15,C5U G10A A21G G39A G48C,0.598
16,C5U G52A C66U,0.584
17,C5U U26A G48C A57G,≤ 0.5
18,G6A A15U G23A,0.525
19,C5U U53G C62A,≤ 0.5
20,C5U U19C C24G C61A A70G,≤ 0.5
21,G6A A14G C33A G39C,≤ 0.5
22,C5U U8C U26A,0.727
23,C5U U13A C46A C62U C66U,≤ 0.5
24,C5U G52C C66U,0.57

row,Variant,yeast fitness
1,C5U C34A G67A,≤ 0.5
2,C5U U7A A45G G67A,≤ 0.5
3,G6A A14U A15U C31G,0.668
4,C5U C62U,1.03
5,C5U G6A A15U A21G U54G,≤ 0.5
6,C5U G10A C66U,0.574
7,C5U U16G U35A,≤ 0.5
8,G6A A14U C55A,0.552
9,C5U G51A G56A A65C,≤ 0.5
10,C5U G50A C66A,≤ 0.5
11,C5U G50A C66U,0.637
12,C5U G48A C55U C66U,0.521
13,C5U U19C G67C A70U,≤ 0.5
14,C5U C29G C30G,≤ 0.5
15,C5U G17C C27U A65G,≤ 0.5
16,C5U C33G C61A C66U,≤ 0.5
17,C5U U16G A43U G58A,≤ 0.5
18,C5U U16C C31A G67C,≤ 0.5
19,C5U U7G A40G A57U,≤ 0.5
20,C5U U7C C24G C27A,≤ 0.5
21,C5U G17A C60G G67A,≤ 0.5
22,C5U C31A A40G C61U A65U,≤ 0.5
23,C5U G38C G39C A40G G44A C46G G52A,≤ 0.5
24,G6A A14G C49U,0.57

row,Variant,yeast fitness
1,C5U U16G G41C G51A C60G A70U,≤ 0.5
2,G6A A15C C27A C61G U64C A70U,≤ 0.5
3,C5U C29G C30A G63A U64G A69C,0.572
4,G6A A14U A57G U59C,≤ 0.5
5,C5U G39A G48A A57U,0.565
6,C5U C27U G41A,0.573
7,C5U U28C C46A C66G,0.534
8,C5U U8A G38C A42C G63A,0.534
9,C5U U47C G51A,0.548
10,C5U G25C C29A,≤ 0.5
11,C5U C31G A57U,≤ 0.5
12,C5U C49A C66U,0.551
13,C5U U19A G25C A43U,0.758
14,C5U G18C U26G,≤ 0.5
15,C5U G10A C27G G48C C61G,≤ 0.5
16,C5U U8C A20G C30A G68U,≤ 0.5
17,C5U C34U C60U,≤ 0.5
18,C5U G18C U26C C30U C31G A70C,≤ 0.5
19,C5U C30A C33G A42C C60A C66A A69C,≤ 0.5
20,G6A A14G C24A C31U A40U A70G,≤ 0.5
21,C5U U35C A36G,0.801
22,C5U U7C C24A C61U,≤ 0.5
23,C5U C27G U28A C30G C31U G67A,≤ 0.5
24,C5U U64A G67U,≤ 0.5

row,Variant,yeast fitness
1,G6A A14C A42U G63C,≤ 0.5
2,C5U U8C G41C,0.542
3,C5U C33U,0.71
4,C5U U8A G68A,0.544
5,C5U G17U C29G C31G A36U A37C A69C,≤ 0.5
6,C5U U32C G39A C60U C61G G68C,≤ 0.5
7,C5U U35G U47A G48A A65U,0.557
8,G6A A14C G41A A42U G56A G63C,0.665
9,C5U U7C U26C U28C C29G C34A,0.659
10,C5U G10C C30A A36U A42C,≤ 0.5
11,C5U G12A A69C,0.724
12,C5U U7A A14G,0.538
13,C5U G18A A40U U47C,0.501
14,C5U G10A U16A A65G,≤ 0.5
15,C5U U19C U26A C62A,≤ 0.5
16,C5U U47A G48C G51A,≤ 0.5
17,C5U U13A C62U A65C,≤ 0.5
18,C5U C46G,0.93
19,C5U G9A C22A C55G,≤ 0.5
20,C5U C34A C55G A69U,≤ 0.5
21,C5U U16A G23A G25C,≤ 0.5
22,C5U C55G A69U,≤ 0.5
23,C5U U13A C27G A57C G67A A69U,≤ 0.5
24,C5U U26G G58A,0.924

row,Variant,yeast fitness
1,C5U C29A U32C C60A,0.596
2,C5U C29G C31G A36U A37C A57C G68C,≤ 0.5
3,G6A A14U C31G G38A,≤ 0.5
4,C5U U13C C61U,0.673
5,C5U G39U,0.823
6,C5U G39A,0.938
7,C5U U13G A69U,0.76
8,C5U G12C G44C,0.53
9,C5U G12C U32A U35A U54C,≤ 0.5
10,C5U U19C A37G G63C,≤ 0.5
11,C5U U19C G52A,0.625
12,C5U G18A U28A G56A C61G,0.626
13,C5U G41A C55G C66U,≤ 0.5
14,C5U G9C G23A G50A A65U,≤ 0.5
15,C5U G25A A70U,1.05
16,C5U C34A G38C,≤ 0.5
17,C5U U19A G48A,0.741
18,C5U G56A A65U,0.854
19,C5U C33U C34U G58C G63A,≤ 0.5
20,C5U U16A G38A A42G U64G,≤ 0.5
21,C5U G38C G41C C60G,≤ 0.5
22,C5U G18A,0.76
23,C5U U35C C62U G68C,≤ 0.5
24,C5U U13A C29G C31A G63C,0.533

row,Variant,yeast fitness
1,C5U U19C,0.963
2,C5U C49A,0.78
3,C5U C49U,0.953
4,C5U C49U G56U,0.538
5,C5U C34A U53A,0.562
6,C5U G12C A69U,0.62
7,C5U G25A C49A A69U,≤ 0.5
8,C5U C27G U35G G44A,≤ 0.5
9,C5U U28G C30G A40C A42U,≤ 0.5
10,C5U C31U G41C A43C C60G,≤ 0.5
11,G6A A14G C31U A36G,≤ 0.5
12,C5U G44C G68C,0.697
13,C5U U16C G18A C30A G58A G68U,≤ 0.5
14,C5U C61G G67U,≤ 0.5
15,C5U U8A A65U,≤ 0.5
16,G6A A15G C46U C66U,0.77
17,C5U C29A A42G C61G,≤ 0.5
18,C5U G51C C55A C62U A65U A69U,≤ 0.5
19,C5U C49U C66A G67A,≤ 0.5
20,C5U G9A C22U,0.593
21,C5U G10C C27G U28C G39C C46G A65G,≤ 0.5
22,C5U G17C U26G A69U,≤ 0.5
23,C5U G58A C61U A70G,0.797
